Bioassay records: PubChem, several laboratories
Lipid droplet: inhibitors of hepatocyte lipid droplet formation, primary screen, imaging, high-throughput imaging, BODIPY stain. AML12 mouse hepatocytes, oleate lipid droplets. inhibition, % at 6.5 µM. actives 0.4% (n = 240,000). AID 1656, 2009;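 active = lipid droplet intensity inhibited by at least 50%, with more than 500 cells counted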
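Technique: fluorescence imaging, 20x objective, two fields per well / Assay system: AML12 hepatocytes (mouse) / Measure: % inhibition of lipid droplet signal / Doses: 6.5 µM single-point dosing / Incubation: overnight exposure / Reagent: 100 µM oleic acid challenge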
GRK2 aptamer HTS: compounds blocking aptamer binding on GRK2 – biochemical, human GRK2, bead flow cytometry, HTS, primary screen; Beta-adrenergic receptor kinase 1 (Homo sapiens), P25098; FAM-aptamer displacement from GRK2; inhibition of aptamer binding, % at 10 µM; actives 0.59% (n = 330,000); AID 488847, 2010;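 active = inhibition of aptamer binding above 40%, roughly 3 SD of noise, on plates passing a quality check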;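 also: median bead fluorescence of bound FAM aptamer so fluorescent compounds give negative values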
B2AR ag: beta2AR agonists driving receptor internalization, primary screen, cell-based, FAP fluorogen, flow cytometry; Beta-2 adrenergic receptor (Homo sapiens), P07550; Am2.2-beta2AR cells; response, % (test concentration not listed); actives 0.43% (n = 340,000);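 active = response above a set limit, near 3 SD of response in nonfluorescent compounds, cut at about 42% in these data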
Target sequence (P07550 whole entry, looked up): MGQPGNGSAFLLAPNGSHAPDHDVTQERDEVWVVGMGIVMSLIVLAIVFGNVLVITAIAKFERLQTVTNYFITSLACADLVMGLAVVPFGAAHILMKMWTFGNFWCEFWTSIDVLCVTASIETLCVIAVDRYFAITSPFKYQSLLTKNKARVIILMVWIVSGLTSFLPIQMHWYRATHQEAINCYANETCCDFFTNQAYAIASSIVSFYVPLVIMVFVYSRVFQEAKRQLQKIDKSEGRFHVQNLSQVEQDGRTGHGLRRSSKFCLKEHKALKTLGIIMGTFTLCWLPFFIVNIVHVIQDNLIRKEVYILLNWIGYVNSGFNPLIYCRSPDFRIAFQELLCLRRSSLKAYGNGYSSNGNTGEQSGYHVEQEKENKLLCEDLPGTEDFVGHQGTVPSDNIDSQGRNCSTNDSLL
Arrestin-AP2 inh: inhibitors of beta-arrestin/AP2 binding, primary screen, biochemical, GPCR trafficking, flow cytometry; beta-arrestin 1 C-terminal peptide binding to AP2 beta2-adaptin appendage (human); FITC-arrestin peptide / GST-AP2 beads; AP2 beta2 appendage carries R879A mutation; inhibition, % at 10 µM; actives 0.31% (n = 340,000);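 active = inhibition above a set limit, near 3 SD of compounds lacking own fluorescence, cut at about 54% in these data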;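 also: plate controls were DMSO wells for no effect and 5 µM unlabelled arrestin peptide for full effect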
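System: GST-AP2 R879A glutathione beads; medium: PBS, Tween 20 0.05%, BSA 0.1%; reagent: fluorescein-tagged arrestin peptide at 50 nM final; schedule: pre-incubation 12 min, peptide binding 1 h, room temperature; detection: flow cytometry, FL1 (488/535 nm); read-out: inhibition as reduced fluorescein signal on beads, percent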
H9c2 TAG inh: inhibitors of triacylglycerol accumulation, primary screen, cell-based, uHTS, fluorescence, H9c2; H9c2 cells, Nile Red lipid (TAG) fluorescence; cells loaded with 200 µM oleic acid; inhibition, % at 12.5 µM; actives 0.66% (n = 230,000);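 active = pattern-corrected inhibition of lipid staining of at least 50% with the nuclear-stain viability signal not falling by more than 50%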;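 also: 0% = DMSO wells and 100% = triacsin C control wells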
NTR1 ag: agonists of human NTR1, primary screen, imaging, U2OS cells, beta-arrestin-GFP, high content | activation, % at 20 µM | actives 0.17% (n = 330,000) | Neurotensin receptor type 1 (Homo sapiens), P30989 | AID 493036, 2011 | NTR1-U2OS beta-arrestin-GFP spot imaging, agonist mode;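 active = activation at or above 40% of the spot to cytoplasm intensity ratio, with at least 20 cells analyzed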;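 also: 0% = DMSO without peptide and 100% = 100 nM NTR1 peptide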
The depositor's hits bear a star; ? = inconclusive; · = not tested or not shown. Sampled rows, rich in hits. Any-hit rate of the full collection: about 2%.

SMILES | Lipid droplet | GRK2 aptamer HTS | B2AR ag | Arrestin-AP2 inh | H9c2 TAG inh | NTR1 ag
COc1ccc2[nH]c(C)c(-c3csc(N)n3)c2c1 | 0 | 3 | 11 | 24 | · | 1
O=[N+]([O-])c1cc(CN2CCN(c3ccccc3)CC2)c(O)c2ncccc12 | -51 | 0 | 44* | 7 | 37 | 1
CCCCNC(=O)COC(=O)c1ccc(C)c(NC(=O)c2ccco2)c1 | -2 | 0 | -4 | 1 | -4 | -1
O=C(NCC1OCCc2ccccc21)c1ccc(NC(=O)c2ccc(Cl)cc2Cl)cc1 (configuration not stated) | 14 | 1 | -2 | -1 | · | 13
O=C1ON=C(c2ccccc2)/C1=C/c1ccc(-c2ccccc2[N+](=O)[O-])o1 | 4 | 0 | 96* | 2 | · | ·
CC1(NC(=O)CC[N+](C)(C)CCO)CS(=O)(=O)CC1S(=O)(=O)[O-] (configuration not stated) | -12 | 47* | · | · | · | 1
CCN(CC)CCC(=O)Nc1cccc2c1C(=O)c1ccccc1C2=O | -66 | 1 | -79 | 38 | 93* | -1
CCc1ccc(NC(=O)c2nc(S(=O)(=O)Cc3ccccc3)ncc2Cl)cc1 | -4 | 0 | 52* | 4 | · | -2
COc1ccc(S(=O)(=O)Nc2ccncc2)c(C)c1C | -7 | 5 | -4 | -5 | -6 | -1
Cc1cccc(NC(=O)C2CCCN(S(=O)(=O)c3ccc4[nH]c(=O)ccc4c3)C2)c1 (configuration not stated) | -5 | 0 | 3 | -2 | 11 | -2
CCC(C)Sc1cccc(-c2nc3ccc(C)cn3c2NCc2ccccc2)c1 (configuration not stated) | · | 0 | 16 | 28 | 3 | 14
Cc1ccccc1CS(=O)(=O)c1nnc([C@H](CC(C)C)NC(=O)OC(C)(C)C)o1 | · | 0 | 64* | -1 | · | 20
CCOc1ccccc1N=C1SC(CC(=O)Nc2ccc(OC)cc2OC)C(=O)N1CCC1=CCCCC1 (configuration not stated) | 3 | 4 | 67* | 0 | · | 2
COc1cc(C(CCN2CCOCC2)c2c(OC)cc(OC)c3c(C)cc(=O)oc23)cc(OC)c1OC (configuration not stated) | -18 | 34 | -7 | 0 | 6 | -5
O=C(Nc1ncc2c(n1)CC(c1ccccc1)CC2=O)c1ccco1 (configuration not stated) | 3 | 0 | -18 | 2 | · | 0
O=C(C#Cc1cccc([N+](=O)[O-])c1)c1ccccc1 | 1 | 0 | 88* | 6 | · | 10
CS(=O)(=O)c1ccc(S(=O)CC(=O)OCc2ccccc2)c([N+](=O)[O-])c1 (configuration not stated) | -18 | · | 44* | -7 | 102 | ·
CN(C)CCCNC(=O)C[C@H]1C[C@H](C(=O)N2CCOCC2)[C@@]2(CCC3CCCC3)c3[nH]c4cc(-c5ccco5)ccc4c3CCN2C1=O | · | 0 | 63* | 2 | 60* | 17
CCCCCOc1ccc(Br)cc1/C(C)=N/NC1=NCCN1 | ? | 0 | 44* | -7 | 69* | 10
O=C(COC(=O)Cc1ccc(F)cc1)NC(=O)c1ccccc1 | · | 5 | -5 | -2 | -9 | -1
S=C(NCCc1ccccn1)Nc1ccc(Cl)c(Cl)c1 | 4 | 5 | 53* | 47 | · | -1
O=Cc1nccc2ccccc12 | · | · | 61* | 11 | 3 | ·
O=[N+]([O-])c1ccc(-c2nc(C(Cl)Cl)c3ccccc3n2)cc1 | -44 | 1 | 6 | 1 | 112* | 2
COC(=O)c1ccc(NC(=O)Nc2ccc([N+](=O)[O-])cc2)cc1 | -4 | 0 | 9 | -3 | · | 24
C/C(=N\Nc1nc2ccccc2nc1C)c1ccccc1O | 4 | 2 | -12 | 3 | 52* | 2
SMILES | Lipid droplet | GRK2 aptamer HTS | B2AR ag | Arrestin-AP2 inh | H9c2 TAG inh | NTR1 ag
O=C(Cn1cc(/C=C\[N+](=O)[O-])c2ccccc21)Nc1ccccc1 | -14 | 1 | 84* | 14 | -13 | 47*
C=C1C(=O)OC2C=C(CO)C3OC3C3OC3(C)CC(OC(=O)/C(=C/C)COC(C)=O)C12 (configuration not stated) | · | · | 5 | 35 | 101 | ·
NC(N)=N/N=C/c1cccc(Cl)c1Cl | 2 | 0 | 20 | -1 | 23 | 5
O=C(O)C1Nc2ccc(Br)cc2C2C=CCC12 (configuration not stated) | -4 | 77* | 3 | 45 | -2 | 0
CCn1c(C)nc2cc(C(=O)NNC(=O)CN(C)S(=O)(=O)c3ccc(NC(C)=O)cc3)ccc21 | · | 100* | -5 | 15 | 10 | -2
Cc1cc(C)c2sc(NC(=O)c3ccc([N+](=O)[O-])o3)nc2c1 | 0 | 0 | 20 | -6 | 57* | 5
CCNC1=C(Cl)C(=O)c2ccccc2C1=O | 3 | 0 | -4 | 10 | 62* | 0
CCn1c(SCC(=O)Nc2ccccc2C)nc2nc3c(cc2c1=O)COC(C)(C)C3 | -12 | 24 | -1 | -2 | -12 | 0
O=C(NCc1cccnc1)/C(=C/c1ccc(-c2cccc(Cl)c2)o1)S(=O)(=O)c1ccccc1 | · | 0 | 29 | 14 | 18 | 42*
C#CCOCCOCCOCCNc1nc(N2CCN(C(=O)CCCCCCCCCCNC(=O)[C@H](CCCCN)n3cc(C)nn3)CC2)nc(N2CCN(C(=O)CCCCCCCCCCNC(=O)[C@H](CCCN=C(N)N)n3cc(C[C@@H](C)CC)nn3)CC2)n1 | · | 0 | · | · | · | 16
COc1cc(OC)cc(C(=O)NNC(=O)c2cc(S(=O)(=O)N3CCOCC3)ccc2F)c1 | · | 0 | 7 | 26 | 14 | 1
Cc1ccc(C(=O)c2no[n+]([O-])c2C(=O)c2ccc(C)cc2)cc1 | -40 | 0 | 42* | 10 | 52* | 8
CCn1c(/C=C/c2ccccc2F)nc2ccccc2c1=O | 13 | 0 | 0 | 24 | -10 | 1
CC(C)CCCCCCCCCCCCC(=O)NCC(=O)NC1C(O)C(O)C(Nc2ncnc3nc[nH]c23)OC1C(O)CO (configuration not stated) | · | · | 15 | 23 | 85* | ·
O=C(C[n+]1cc(-c2ccccc2)n2c1CCC2)Nc1nc(-c2ccccc2)cs1 | -6 | 0 | -16 | 1 | · | 0
Cc1cccc(N(C(=O)c2snc(C(N)=O)c2N)C(C(=O)NCC2CCCO2)c2ccc(N(C)C)cc2)c1C (configuration not stated) | 6 | 99* | -6 | 24 | · | -2
COc1ccccc1N(CCN1C(=O)c2cccc3cccc(c23)C1=O)C(=O)c1ccncc1 | 4 | 1 | · | · | · | -1
NC(=S)NN=Cc1nccc2c(C(F)(F)C(F)(F)C(F)(F)F)cccc12 | · | · | · | · | 74* | ·
O=Cc1ccc(Oc2ccc(F)cc2)nc1 | 1 | 9 | -4 | 14 | -6 | -1
